Data from ChEMBL document CHEMBL1926614, “Substituted thiazoles V. synthesis and antitumor activity of novel thiazolo[2,3-b]quinazoline and pyrido[4,3-d]thiazolo[3,2-a]pyrimidine analogues” (2012).

Legend:
Format in all cases: functional
[1] = Cytotoxicity against human CNS cancer cells after 48 hrs by coulter counting; details: Cancer cell lines
Procedure, shortened: (§1)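 NCI 60-cell-line panel covering nine tumour subpanels, tested over a 5-log dose range. Compounds were dissolved in DMSO and diluted in phosphate-buffered saline to a final DMSO below 1%. Wells held 6 × 10⁴ cells/ml and were run in duplicate. Controls contained PBS and DMSO at matching dilutions. Incubation was at 37 °C in humidified 5% CO₂. GI₅₀, TGI and LC₅₀ were reported.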

[2] = Cytotoxicity against human melanoma cells after 48 hrs by coulter counting; details: Melanoma cell; procedure, shortened: as §1
[3] = Cytotoxicity against human renal cancer cells after 48 hrs by coulter counting; details: Cancer cell lines; procedure, shortened: as §1
[4] = Cytotoxicity against human ovarian cancer cells after 48 hrs by coulter counting; details: Cancer cell lines; procedure, shortened: as §1
[5] = Cytotoxicity against human prostate cancer cells after 48 hrs by coulter counting; details: Cancer cell lines; procedure, shortened: as §1
[6] = Cytotoxicity against human breast cancer cells after 48 hrs by coulter counting; details: Cancer cell lines; procedure, shortened: as §1
[7] = test system: NSCLC; assay: Cytotoxicity against human NSCLC cells after 48 hrs by coulter counting; procedure, shortened: as §1
[8] = Cytotoxicity against human leukemia cells after 48 hrs by coulter counting; details: Leukemia cell; procedure, shortened: as §1
[9] = Cytotoxicity against human colon cancer cells after 48 hrs by coulter counting; details: Cancer cell lines; procedure, shortened: as §1
[10] = read-out: LC50 (the source's name)

## O=c1[nH]cc(F)c(=O)[nH]1 [FLUOROURACIL]
[1]
  TGI: > 100 µM
[2]
  GI50: 70.6 µM
  TGI: > 100 µM
[2]; [10]
  CC50: > 100 µM
[3]
  GI50: 45.6 µM
  TGI: > 100 µM
[4]
  GI50: 61.4 µM
  TGI: > 100 µM
[4]; [10]
  CC50: > 100 µM
[5]
  GI50: 22.7 µM
  TGI: > 100 µM
[6]
  GI50: 76.4 µM
  TGI: > 100 µM
[6]; [10]
  CC50: > 100 µM
[7]
  GI50: > 100 µM
  TGI: > 100 µM
[7]; [10]
  CC50: > 100 µM
[8]
  TGI: > 100 µM
[8]; [10]
  CC50: > 100 µM
[9]
  GI50: 8.4 µM
  TGI: > 100 µM
